Test results reported in ChEMBL document CHEMBL2163223, “Synthesis and evaluation of novel α-fluorinated (E)-3-((6-methylpyridin-2-yl)ethynyl)cyclohex-2-enone-O-methyl oxime (ABP688) derivatives as metabotropic glutamate receptor subtype 5 PET radiotracers” (J Med Chem, 2012).
Each block holds one compound with its values, some of them ahead of it. The source made the active and inactive calls. The calls are words filed in the database; no cut-off is given here.

Columns and labels:
[1] = target: T1, Metabotropic glutamate receptor 5 (Rattus norvegicus, UniProt P31424); experiment: Displacement of [3H]-ABP688 from mGluR5 receptor in Sprague-Dawley rat brain after 45 mins by beta counting
Summary of the method: (§1)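 0.1 mg protein incubated in triplicate at ambient temperature with 2 nM [3H]-ABP688 and competitor 10 pM–100 μM for 45 min. Nonspecific binding from 100 μM MMPEP. Filtered, β-counted.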

[2] = target: Metabotropic glutamate receptor 5 (Rattus norvegicus) (UniProt P31424); experiment: Binding affinity to mGluR5 receptor in Wistar rat brain at 1 to 10 nM after 45 mins by autoradiography in presence of ABP688; details: tested as the 18F-labelled form
Summary of the method: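 Horizontal brain slices (20 μm) from a male Wistar rat were thawed and preincubated on ice for 10 min in HEPES buffer with 0.1% BSA. They were then incubated with 1 or 10 nM radiotracer, alone or with 100 nM ABP688, in HEPES for 45 min at ambient temperature. Washed on ice in HEPES/0.1% BSA, then twice in HEPES (3 min each), and dipped in water.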

[3] = Lipophilicity, log D of the compound at pH 7.4 by HPLC analysis; type: physicochemical; details: buffer
[4] = Lipophilicity, log D of the compound at pH 7.4 using shake flask method; type: physicochemical; details: buffer
[5] = target: T1, Metabotropic glutamate receptor 5; experiment: Binding affinity to mGluR5 receptor in Sprague-Dawley rat brain by beta counting; summary of the method: as §1
Plasma = experiment: Metabolic stability of the compound in rat plasma at 7 to 8 MBq after 2 hrs by HPLC analysis; type: ADME, cell-free; details: in the assay text read “21 MBq” for “7 to 8 MBq”
Summary of the method: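 Radiotracer (21 MBq) incubated at 37 °C for up to 2 h in phosphate buffer (4 mM KH2PO4/Na2HPO4, 155 mM NaCl, pH 7.4) or rat plasma. Samples taken at several time points, quenched with ice-cold MeCN. Plasma samples centrifuged at 12000g for 10 min. Samples filtered; supernatants analyzed by radio-HPLC on a reversed-phase C18 column with 70% aq MeCN.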

[6] = Chemical stability in phosphate buffer at 21 MBq at pH 7.4 after 2 hrs by HPLC analysis; details: pH 7.4, 2 h

T1 sequence (P31424 whole entry): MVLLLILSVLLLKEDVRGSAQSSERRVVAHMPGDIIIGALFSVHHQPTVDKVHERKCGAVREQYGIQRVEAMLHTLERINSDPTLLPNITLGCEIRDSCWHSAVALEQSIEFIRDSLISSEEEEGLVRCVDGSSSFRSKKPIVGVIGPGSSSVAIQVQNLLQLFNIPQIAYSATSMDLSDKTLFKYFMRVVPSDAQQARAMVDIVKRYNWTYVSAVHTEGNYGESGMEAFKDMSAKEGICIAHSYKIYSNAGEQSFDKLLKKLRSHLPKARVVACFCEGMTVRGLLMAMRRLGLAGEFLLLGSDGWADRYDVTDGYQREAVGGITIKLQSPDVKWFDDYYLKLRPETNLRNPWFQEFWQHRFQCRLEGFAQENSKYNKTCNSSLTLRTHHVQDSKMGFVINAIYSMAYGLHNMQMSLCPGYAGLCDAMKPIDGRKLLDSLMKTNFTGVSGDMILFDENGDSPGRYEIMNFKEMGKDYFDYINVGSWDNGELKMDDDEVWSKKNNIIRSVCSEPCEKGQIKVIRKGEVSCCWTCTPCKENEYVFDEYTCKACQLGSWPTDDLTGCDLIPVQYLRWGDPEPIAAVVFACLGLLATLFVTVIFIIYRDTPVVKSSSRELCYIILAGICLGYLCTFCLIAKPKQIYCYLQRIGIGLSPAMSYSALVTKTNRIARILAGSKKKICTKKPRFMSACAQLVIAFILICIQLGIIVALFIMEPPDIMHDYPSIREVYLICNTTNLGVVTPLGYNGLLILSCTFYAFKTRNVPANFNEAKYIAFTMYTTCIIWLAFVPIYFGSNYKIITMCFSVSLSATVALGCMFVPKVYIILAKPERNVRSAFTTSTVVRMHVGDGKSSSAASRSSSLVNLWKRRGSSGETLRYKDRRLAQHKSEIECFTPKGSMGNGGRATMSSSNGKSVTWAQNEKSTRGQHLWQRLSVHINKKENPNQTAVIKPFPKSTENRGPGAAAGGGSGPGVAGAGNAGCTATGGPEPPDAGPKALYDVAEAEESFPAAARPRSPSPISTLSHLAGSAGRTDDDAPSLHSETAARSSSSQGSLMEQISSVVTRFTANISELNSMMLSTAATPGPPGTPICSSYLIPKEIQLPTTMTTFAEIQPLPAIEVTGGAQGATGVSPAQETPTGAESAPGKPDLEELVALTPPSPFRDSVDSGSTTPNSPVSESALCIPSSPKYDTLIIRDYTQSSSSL
Metabotropic glutamate receptor 5 (Rattus norvegicus), sequence (P31424 21-1203 limits assumed): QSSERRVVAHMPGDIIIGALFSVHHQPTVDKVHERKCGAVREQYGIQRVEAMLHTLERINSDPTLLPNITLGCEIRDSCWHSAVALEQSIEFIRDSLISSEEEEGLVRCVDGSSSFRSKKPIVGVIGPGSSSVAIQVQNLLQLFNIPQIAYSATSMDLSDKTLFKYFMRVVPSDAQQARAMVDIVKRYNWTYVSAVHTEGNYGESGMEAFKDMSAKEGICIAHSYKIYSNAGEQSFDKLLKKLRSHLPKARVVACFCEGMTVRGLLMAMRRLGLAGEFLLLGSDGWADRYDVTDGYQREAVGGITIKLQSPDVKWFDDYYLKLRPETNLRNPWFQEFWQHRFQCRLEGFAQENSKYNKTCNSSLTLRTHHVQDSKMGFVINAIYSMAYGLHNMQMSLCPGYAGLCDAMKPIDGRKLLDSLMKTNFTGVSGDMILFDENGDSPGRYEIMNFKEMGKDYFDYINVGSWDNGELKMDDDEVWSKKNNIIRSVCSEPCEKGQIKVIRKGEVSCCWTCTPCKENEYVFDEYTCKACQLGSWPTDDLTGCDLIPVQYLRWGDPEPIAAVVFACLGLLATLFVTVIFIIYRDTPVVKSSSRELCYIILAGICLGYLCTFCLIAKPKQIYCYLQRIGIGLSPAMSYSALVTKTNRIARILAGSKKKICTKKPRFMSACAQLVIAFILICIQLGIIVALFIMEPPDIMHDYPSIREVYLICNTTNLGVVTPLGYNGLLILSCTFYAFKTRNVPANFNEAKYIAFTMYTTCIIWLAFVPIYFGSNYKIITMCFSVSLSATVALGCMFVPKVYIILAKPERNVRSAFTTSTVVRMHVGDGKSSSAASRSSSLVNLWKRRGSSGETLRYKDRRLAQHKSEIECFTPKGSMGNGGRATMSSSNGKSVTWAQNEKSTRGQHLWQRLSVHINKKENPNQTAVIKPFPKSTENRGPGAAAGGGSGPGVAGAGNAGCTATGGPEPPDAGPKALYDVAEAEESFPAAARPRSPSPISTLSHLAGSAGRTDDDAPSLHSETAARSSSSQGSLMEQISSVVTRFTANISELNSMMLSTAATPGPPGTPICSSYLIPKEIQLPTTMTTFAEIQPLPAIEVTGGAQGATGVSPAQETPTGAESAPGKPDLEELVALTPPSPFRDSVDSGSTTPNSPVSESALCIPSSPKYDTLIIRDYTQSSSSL

Compound: CCO/N=C1/C=C(C#Cc2cccc(C)n2)CCC1F (stereo unspecified)
- Ki [1]: 13 nM

Compound: CCO/N=C1\C=C(C#Cc2ccccn2)CCC1F (stereo unspecified)
- Activity [2]: Active
- logD [3]: 2.1
- logD [4]: 3.5
- Ki [1]: 31.2 nM

Compound: CCO/N=C1\C=C(C#Cc2ccccn2)CCC1[18F] (stereo unspecified)
- Kd [5]: 70 nM
- Stability (Plasma): Stable
- Stability [6]: Stable

The next lines start with the values.

- Ki [1]: 3.4 nM
Compound: CO/N=C1/C=C(C#Cc2ccccn2)CCC1F (stereo unspecified)

- Ki [1]: 8.5 nM
Compound: CO/N=C1/C=C(C#Cc2cccc(C)n2)CCC1F (stereo unspecified)

- Ki [1]: 5.7 nM
Compound: CCO/N=C1/C=C(C#Cc2ccccn2)CCC1F (stereo unspecified)
